# From the M2OR odorant receptor database
# Numbering of substitutions follows the chain as printed.
# How the values were obtained:
# Conditions in all cases: stereoisomer not certain
# OR9A4 (Homo sapiens) = target: T1, OR9A4 (Homo sapiens) (UniProt Q8NGU2)
# T1 sequence (whole entry): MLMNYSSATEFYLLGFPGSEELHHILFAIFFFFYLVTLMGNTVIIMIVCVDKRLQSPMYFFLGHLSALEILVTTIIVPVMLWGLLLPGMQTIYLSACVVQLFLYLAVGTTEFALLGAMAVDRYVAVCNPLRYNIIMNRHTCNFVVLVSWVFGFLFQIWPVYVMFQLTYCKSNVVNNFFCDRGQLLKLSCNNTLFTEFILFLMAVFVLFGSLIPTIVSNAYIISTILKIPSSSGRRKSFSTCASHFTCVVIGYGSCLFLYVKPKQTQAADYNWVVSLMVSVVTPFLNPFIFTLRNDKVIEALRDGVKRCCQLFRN
# How it was run: (§1)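 Transient luciferase assays in mammalian cell lines were common, though methods varied by source. The values come from published papers and their supplementary material, with extra details from the original authors when needed. Responsive refers to a measured signal the original authors judged statistically different from baseline, and non-responsive (inactive) to the remainder.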
# OR9G1 (Homo sapiens) = target: T2, OR9G1 (Homo sapiens) (UniProt Q8NH87)
# T2 sequence (whole entry): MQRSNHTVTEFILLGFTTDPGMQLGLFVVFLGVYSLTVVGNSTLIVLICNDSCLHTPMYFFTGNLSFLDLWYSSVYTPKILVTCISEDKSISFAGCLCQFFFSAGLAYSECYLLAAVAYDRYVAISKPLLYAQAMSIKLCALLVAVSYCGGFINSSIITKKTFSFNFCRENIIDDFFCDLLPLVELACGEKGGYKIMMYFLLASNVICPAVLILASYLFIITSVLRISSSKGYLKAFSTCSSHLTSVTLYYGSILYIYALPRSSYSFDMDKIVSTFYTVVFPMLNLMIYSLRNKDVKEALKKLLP
# How it was run: as §1
# OR9G4 (Homo sapiens) = target: T3, OR9G4 (Homo sapiens) (UniProt Q8NGQ1)
# T3 sequence (whole entry): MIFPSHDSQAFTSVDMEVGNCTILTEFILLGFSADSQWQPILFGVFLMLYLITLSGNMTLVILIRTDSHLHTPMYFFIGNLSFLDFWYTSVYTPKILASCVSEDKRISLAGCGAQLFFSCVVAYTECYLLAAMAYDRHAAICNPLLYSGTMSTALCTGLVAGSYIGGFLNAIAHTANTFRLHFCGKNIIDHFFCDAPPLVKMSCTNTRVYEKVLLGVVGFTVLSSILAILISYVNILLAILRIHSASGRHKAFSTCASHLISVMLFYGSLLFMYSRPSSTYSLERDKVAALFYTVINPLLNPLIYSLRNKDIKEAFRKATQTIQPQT
# How it was run: as §1
# OR9G4 H6Y N206D V222A = test system: T4, OR9G4 H6Y N206D V222A
# T4 sequence (whole entry): T3 sequence (whole entry) with H6Y, N206D, V222A
# How it was run: as §1
# OR9G4 N206D V222A = test system: T5, OR9G4 N206D V222A
# T5 sequence (whole entry): T3 sequence (whole entry) with N206D, V222A
# How it was run: as §1
# OR9G9 = test system: T6, OR9G9
# T6 sequence (whole entry): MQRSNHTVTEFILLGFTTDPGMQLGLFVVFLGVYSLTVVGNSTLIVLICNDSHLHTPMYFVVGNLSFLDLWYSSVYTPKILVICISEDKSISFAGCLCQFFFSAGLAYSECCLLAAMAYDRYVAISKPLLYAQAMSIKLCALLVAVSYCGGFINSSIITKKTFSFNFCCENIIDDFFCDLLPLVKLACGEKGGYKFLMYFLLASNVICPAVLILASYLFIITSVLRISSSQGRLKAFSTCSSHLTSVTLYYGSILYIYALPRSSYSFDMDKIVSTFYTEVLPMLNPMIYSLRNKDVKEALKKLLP
# How it was run: as §1
# OR9I1 (Homo sapiens) = target: T7, OR9I1 (Homo sapiens) (UniProt Q8NGQ6)
# T7 sequence (whole entry): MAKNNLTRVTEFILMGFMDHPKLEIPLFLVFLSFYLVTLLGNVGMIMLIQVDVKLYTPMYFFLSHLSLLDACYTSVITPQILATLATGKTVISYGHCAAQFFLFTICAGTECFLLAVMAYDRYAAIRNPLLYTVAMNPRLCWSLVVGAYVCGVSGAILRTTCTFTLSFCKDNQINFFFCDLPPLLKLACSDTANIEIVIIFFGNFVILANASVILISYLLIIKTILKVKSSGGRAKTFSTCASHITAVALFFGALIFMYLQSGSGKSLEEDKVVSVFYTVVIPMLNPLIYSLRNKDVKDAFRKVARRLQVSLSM
# How it was run: as §1
# OR9K2 (Homo sapiens) = target: T8, OR9K2 (Homo sapiens) (UniProt Q8NGE7)
# T8 sequence (whole entry): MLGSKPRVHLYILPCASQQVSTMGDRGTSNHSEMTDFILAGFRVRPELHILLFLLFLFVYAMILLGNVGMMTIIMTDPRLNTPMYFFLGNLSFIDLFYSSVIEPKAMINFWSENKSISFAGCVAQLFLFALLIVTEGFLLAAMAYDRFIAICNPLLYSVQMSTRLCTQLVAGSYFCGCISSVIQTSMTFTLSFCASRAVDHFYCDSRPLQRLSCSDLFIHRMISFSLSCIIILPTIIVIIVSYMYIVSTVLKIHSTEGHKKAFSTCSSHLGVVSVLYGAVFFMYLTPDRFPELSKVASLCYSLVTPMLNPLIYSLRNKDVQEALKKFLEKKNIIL
# How it was run: as §1
# OR9K2 R207H = test system: T9, OR9K2 R207H
# T9 sequence (whole entry): T8 sequence (whole entry) with R207H
# How it was run: as §1
# OR9Q1 (Homo sapiens) = target: T10, OR9Q1 (Homo sapiens) (UniProt Q8NGQ5)
# T10 sequence (whole entry): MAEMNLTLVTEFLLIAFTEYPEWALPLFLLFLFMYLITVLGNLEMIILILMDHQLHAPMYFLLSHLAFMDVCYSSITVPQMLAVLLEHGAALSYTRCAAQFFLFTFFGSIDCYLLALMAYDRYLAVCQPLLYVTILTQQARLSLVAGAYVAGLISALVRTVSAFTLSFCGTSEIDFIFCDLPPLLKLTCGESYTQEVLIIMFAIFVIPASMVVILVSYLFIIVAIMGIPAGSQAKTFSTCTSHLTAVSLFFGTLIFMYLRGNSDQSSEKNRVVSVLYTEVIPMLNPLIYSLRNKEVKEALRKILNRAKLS
# How it was run: as §1
# OR9Q1 A83T = test system: T11, OR9Q1 A83T
# T11 sequence (whole entry): T10 sequence (whole entry) with A83T
# How it was run: as §1
# OR9Q2 (Homo sapiens) = target: T12, OR9Q2 (Homo sapiens) (UniProt Q8NGE9)
# T12 sequence (whole entry): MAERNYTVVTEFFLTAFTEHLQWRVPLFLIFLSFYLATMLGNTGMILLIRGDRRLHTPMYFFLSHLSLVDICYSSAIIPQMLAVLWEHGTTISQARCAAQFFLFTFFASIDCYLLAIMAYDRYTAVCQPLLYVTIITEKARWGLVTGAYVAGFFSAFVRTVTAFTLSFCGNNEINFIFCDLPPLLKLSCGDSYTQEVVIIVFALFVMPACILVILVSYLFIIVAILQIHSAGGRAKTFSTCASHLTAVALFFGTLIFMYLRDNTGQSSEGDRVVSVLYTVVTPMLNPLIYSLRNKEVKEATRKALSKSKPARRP
# How it was run: as §1
# OR9Q2 C179R = test system: T13, OR9Q2 C179R
# T13 sequence (whole entry): T12 sequence (whole entry) with C179R
# How it was run: as §1
# Or5k16 (Mus musculus) = target: T14, Or5k16 (Mus musculus) (UniProt Q7TS48)
# T14 sequence (whole entry): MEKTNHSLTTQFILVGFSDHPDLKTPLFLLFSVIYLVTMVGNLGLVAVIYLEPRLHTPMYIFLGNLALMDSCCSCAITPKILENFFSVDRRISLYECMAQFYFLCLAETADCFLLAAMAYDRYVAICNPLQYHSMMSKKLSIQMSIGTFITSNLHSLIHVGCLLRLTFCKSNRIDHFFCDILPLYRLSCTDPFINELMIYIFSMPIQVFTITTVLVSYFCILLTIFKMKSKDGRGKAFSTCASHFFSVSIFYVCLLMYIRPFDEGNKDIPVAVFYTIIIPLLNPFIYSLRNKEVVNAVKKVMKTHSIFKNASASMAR
# How it was run: as §1
# Or10j5 (Mus musculus) = target: T15, Or10j5 (Mus musculus) (UniProt Q62007)
# T15 sequence (whole entry): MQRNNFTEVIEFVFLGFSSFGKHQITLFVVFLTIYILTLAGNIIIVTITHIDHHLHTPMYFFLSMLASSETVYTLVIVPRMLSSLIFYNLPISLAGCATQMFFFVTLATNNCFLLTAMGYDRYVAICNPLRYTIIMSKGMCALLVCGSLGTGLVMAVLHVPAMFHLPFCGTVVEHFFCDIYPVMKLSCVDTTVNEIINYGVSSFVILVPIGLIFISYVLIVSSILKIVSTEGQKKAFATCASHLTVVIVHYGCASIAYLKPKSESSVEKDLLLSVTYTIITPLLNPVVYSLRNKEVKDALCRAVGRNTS
# How it was run: as §1
# Or1m1 (Mus musculus) = target: T16, Or1m1 (Mus musculus) (UniProt Q8VFM9)
# T16 sequence (whole entry): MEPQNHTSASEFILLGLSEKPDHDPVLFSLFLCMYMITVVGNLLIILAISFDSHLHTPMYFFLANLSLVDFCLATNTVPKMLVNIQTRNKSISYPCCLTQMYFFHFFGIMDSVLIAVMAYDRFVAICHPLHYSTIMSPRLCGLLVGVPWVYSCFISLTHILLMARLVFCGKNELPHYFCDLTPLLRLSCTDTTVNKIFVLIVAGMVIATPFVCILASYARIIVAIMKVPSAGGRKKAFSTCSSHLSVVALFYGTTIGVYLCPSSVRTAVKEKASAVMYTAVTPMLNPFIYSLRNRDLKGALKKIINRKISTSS
# How it was run: as §1
# Or2c1 (Mus musculus) = target: T17, Or2c1 (Mus musculus) (UniProt P23275)
# T17 sequence (whole entry): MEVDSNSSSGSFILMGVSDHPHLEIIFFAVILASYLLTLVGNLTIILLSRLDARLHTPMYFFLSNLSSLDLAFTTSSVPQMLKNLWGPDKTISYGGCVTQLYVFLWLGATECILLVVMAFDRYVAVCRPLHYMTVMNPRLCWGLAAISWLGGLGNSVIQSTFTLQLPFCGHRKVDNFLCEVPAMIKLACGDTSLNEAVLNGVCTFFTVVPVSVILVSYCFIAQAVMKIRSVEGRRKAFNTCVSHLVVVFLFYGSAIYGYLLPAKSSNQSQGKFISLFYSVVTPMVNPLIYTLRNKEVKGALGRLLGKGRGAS
# How it was run: as §1
# Or5ar1 (Mus musculus) = target: T18, Or5ar1 (Mus musculus) (UniProt Q8VGS3)
# T18 sequence (whole entry): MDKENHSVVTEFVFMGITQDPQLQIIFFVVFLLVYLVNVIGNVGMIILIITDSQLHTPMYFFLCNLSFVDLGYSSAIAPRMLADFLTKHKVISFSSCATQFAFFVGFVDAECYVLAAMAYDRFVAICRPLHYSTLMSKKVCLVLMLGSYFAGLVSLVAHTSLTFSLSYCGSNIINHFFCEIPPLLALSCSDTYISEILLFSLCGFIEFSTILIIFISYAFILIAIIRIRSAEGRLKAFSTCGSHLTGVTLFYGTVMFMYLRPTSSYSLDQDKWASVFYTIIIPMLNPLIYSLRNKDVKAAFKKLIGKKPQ
# How it was run: as §1
# Or5an6 (Mus musculus) = target: T19, Or5an6 (Mus musculus) (UniProt Q8VFV4)
# T19 sequence (whole entry): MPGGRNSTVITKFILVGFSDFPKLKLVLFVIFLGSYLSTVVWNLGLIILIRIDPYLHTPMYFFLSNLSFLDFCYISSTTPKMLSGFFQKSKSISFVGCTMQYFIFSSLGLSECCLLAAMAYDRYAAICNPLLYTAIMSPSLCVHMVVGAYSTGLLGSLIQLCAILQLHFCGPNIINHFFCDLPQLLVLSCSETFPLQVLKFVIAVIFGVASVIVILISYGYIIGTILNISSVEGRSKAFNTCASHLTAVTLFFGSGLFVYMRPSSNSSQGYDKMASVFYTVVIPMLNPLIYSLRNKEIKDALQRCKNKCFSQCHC
# How it was run: as §1
# 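Also: active if original authors judged signal statistically different from baseline.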
smiles,measurement,setting,value
Cc1cnc(C)c(C)n1,odorant receptor agonist call,OR9A4 (Homo sapiens),inactive
same,odorant receptor agonist call,OR9G1 (Homo sapiens),inactive
same,odorant receptor agonist call,OR9G4 (Homo sapiens),inactive
same,odorant receptor agonist call,OR9G4 H6Y N206D V222A,inactive
same,odorant receptor agonist call,OR9G4 N206D V222A,inactive
same,odorant receptor agonist call,OR9G9,inactive
same,odorant receptor agonist call,OR9I1 (Homo sapiens),inactive
same,odorant receptor agonist call,OR9K2 (Homo sapiens),inactive
same,odorant receptor agonist call,OR9K2 R207H,inactive
same,odorant receptor agonist call,OR9Q1 (Homo sapiens),inactive
same,odorant receptor agonist call,OR9Q1 A83T,inactive
same,odorant receptor agonist call,OR9Q2 (Homo sapiens),inactive
same,odorant receptor agonist call,OR9Q2 C179R,inactive
same,odorant receptor agonist call,Or5k16 (Mus musculus),inactive
CCCCOC(=O)CCC,odorant receptor agonist call,Or10j5 (Mus musculus),inactive
O=C(O)CCCCCCCCCCBr,odorant receptor agonist call,Or10j5 (Mus musculus),inactive
CCCCC(=O)CC,odorant receptor agonist call,Or1m1 (Mus musculus),inactive
same,odorant receptor agonist call,Or2c1 (Mus musculus),inactive
same,odorant receptor agonist call,Or5ar1 (Mus musculus),inactive
CCCCCCOC(C)=O,odorant receptor agonist call,Or1m1 (Mus musculus),inactive
same,odorant receptor agonist call,Or2c1 (Mus musculus),inactive
same,odorant receptor agonist call,Or5ar1 (Mus musculus),inactive
CC1CC=CCCCCCCCCCC(=O)C1 (stereo not given),odorant receptor agonist call,Or1m1 (Mus musculus),inactive
same,odorant receptor agonist call,Or5an6 (Mus musculus),active
same,odorant receptor agonist call,Or5ar1 (Mus musculus),inactive
